{"source": "ChEMBL document CHEMBL1137803", "about": "“A novel anti-HIV macrocyclic peptide from Palicourea condensata” (J Nat Prod, 2001)", "key": {"[1]": {"test_system": "Human immunodeficiency virus 1", "test": "Antiviral activity against HIV1 RF infected in human CEM-SS cells assessed as inhibition of virus induced cytopathic effect by XTT assay", "format": "functional, organism-based", "details": "Human immunodeficiency virus 1, RF", "method_in_brief": "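HIV-1RF infection of CEM-SS, a human T-lymphoblastoid cell line, in vitro; inhibition of virus-induced cytopathic effects read out and reported as EC50 in µM.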"}, "CEM-SS": {"test_system": "CEM-SS", "test": "Cytotoxicity against human CEM-SS cells by XTT assay", "format": "cell-based"}}, "note": "Where a SMILES comes first, the peptide text is derived from it. Bridges are numbered along the chain shown (N, C = ends).", "data": [{"compound": "CC[C@H](C)[C@@H]1NC(=O)[C@H](C(C)C)NC(=O)[C@H](CCCNC(=N)N)NC(=O)[C@@H]2CSSC[C@@H]3NC(=O)[C@H]([C@@H](C)O)NC(=O)[C@@H]4CSSC[C@H](NC(=O)[C@H](Cc5ccccc5)NC(=O)[C@H]([C@@H](C)O)NC(=O)[C@@H]5CCCN5C(=O)[C@H](CC(=O)O)NC(=O)CNC(=O)[C@H](CC(N)=O)NC(=O)[C@H](CCCNC(=N)N)NC(=O)[C@H](CCCCN)NC(=O)[C@H](CSSC[C@H](NC(=O)[C@H](C(C)C)NC(=O)[C@@H]5CCCN5C1=O)C(=O)N[C@@H]([C@@H](C)O)C(=O)N[C@@H](Cc1ccc(O)cc1)C(=O)N[C@@H](CO)C(=O)N[C@@H](C)C(=O)N[C@@H](C)C(=O)N[C@@H](CC(C)C)C(=O)NCC(=O)N4)NC(=O)[C@H](CC(C)C)NC(=O)CNC(=O)[C@H](CC(=O)O)NC(=O)[C@H](CO)NC(=O)[C@H](CCCNC(=N)N)NC(=O)[C@H](CC(=O)O)NC(=O)[C@H](CC(=O)O)NC3=O)C(=O)NCC(=O)N[C@@H](CCC(=O)O)C(=O)N[C@@H]([C@@H](C)O)C(=O)N2", "note": "[PALICOUREIN] (cyclo(AALGCTCDDRSDGLCKRNGDPTFCGETCRVIPVCTYS); disulfide 5-24, 7-28, 15-34)", "values": [{"measurement": "EC50", "setting": "[1]", "value": 100, "unit": "nM"}, {"measurement": "IC50", "setting": "CEM-SS", "value": 1500, "unit": "nM"}]}]}
